Source: the EternaBench riboswitch data

System: MS2 coat protein
Test: apparent Kd, MS2 coat protein; higher = weaker binding; RNA-MaP array; FMN 200 µM where present
Outline: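 Two titrations, one without ligand and one with constant ligand, were run with SNAP-549-labelled MS2 coat protein from 0.7 or 1.5 nM, doubling to 3 µM. The targets were designs transcribed by stalled E. coli RNA polymerase on Illumina sequencing-chip clusters, in 100 mM Tris-HCl pH 7.5, 80 mM KCl, 4 mM MgCl2, BSA, DTT, yeast tRNA and Tween-20. The apparent Kd is the median of filtered per-cluster binding-curve fits, with green signal normalised to red-channel RNA signal and control-cluster median Fmax.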

[1] = designed as: OFF switch for flavin mononucleotide, no ligand
[2] = ligand present: flavin mononucleotide, designed as: OFF switch for flavin mononucleotide
[3] = designed as: ON switch for flavin mononucleotide, no ligand
[4] = ligand present: flavin mononucleotide, designed as: ON switch for flavin mononucleotide

Row | Sequence | apparent Kd [1] | apparent Kd [2] | apparent Kd [3] | apparent Kd [4]
1 | GGUACUCAAAGAGUACUUGGUCGAACAUGAGGAUCACCCAUGUAGGAUAUGCAAAGCUAGAAGUAGCAGAAGGACAUGUGCAGC | 0.0144 µM | 0.0221 µM | – | –
2 | UAUACUUACGAAGGAUAUGGUUACAUGAGGAUCACCCAUGUAUGUAUAUUGAUCUUGUAUCUUAACCAGAAGGUCGUCACUAUA | 0.0263 µM | 0.0234 µM | – | –
3 | UCCGCAUCUGAGAAGGGAUCUCCGCGGAAGGGAUCAGGAUAUCGGACAUGAGGAUCACCCAUGUGCCGUUAAAGGACACCUGGU | – | 0.00736 µM | – | –
4 | GCUCCGCACUAGAAGGGUGACAUGAGGAUCACCCAUGUGCACUUCCGCUCUUAGCGGAAAGUGCCACAGGAUAUAGUGUGGAGU | – | – | 0.0318 µM | 0.113 µM
5 | UGCGUGGUCACAGGAUAUGCAAGAUAAACUUUAGCAGAAGGGUGAUCAAUUAGCUCAAUACCACAUGAGGAUCACCCAUGUCUA | – | – | 0.0629 µM | 0.314 µM
6 | AUCUUGUAAGGAUAUCGUGCAAGUUUCAAAAGAGGCUUGUGCGAGAAGGUACAUGAGGAUCACCCAUGUAGGUU | 0.0262 µM | 0.0713 µM | – | –
7 | GUGCUCGUGUGAGGAUAUGCCGCCGUUUCGGCUGCAGAAGGUGCUACGUUACAUGAGGAUCACCCAUGUCUCUGUUGUUUCGUG | – | – | 0.021 µM | 0.0214 µM
8 | GGAUAGGACAGAGGAUAUACGUGCUAGAGAUACUAGCAGAAUUUCCUCACAUGAGGAUCACCCAUGUAGAAGGCUGUCCUAUCG | 0.0122 µM | 0.216 µM | – | –
9 | GGACAUGUACAGAAGGGCAAUUUAUUUAUUGAUUAUUUAGUUCUGUAUUGCAGGAUAUGUAAAACAUGAGGAUCACCCAUGUCC | – | – | 0.0735 µM | 0.0564 µM
10 | ACUAGAUGAGGAUAUACACAUUUUAGUGUUCCUCUAGAUUAACAUGAGGAUCACCCAUGUAGAAGGCAUCAAUU | 0.0565 µM | 0.183 µM | – | –
11 | UUCAGCUCGUGAGGAUAUACAUGUGCUGGAAACAGCACUAUUGUGUUCACAUGAGGAUCACCCAUGUAGAAGGCACGAGCUGAG | 0.0186 µM | 0.0821 µM | – | –
12 | CCUAUUAGAAAAUAGACGAAGUGGCCAGAAGGUGAAUGCCACAUGAGGAUCACCCAUGUUUCGAUCAAGGAUAUGGUUUCUCAC | – | – | 0.63 µM | 0.203 µM
13 | UUACCUCAUGAGAAGGCGAUCAUGAAACAUGAUCGAGGAUAUCAUGUAAACAUGAGGAUCACCCAUGUAUGGGUAUUAUGGUAG | – | – | 0.198 µM | 0.0568 µM
14 | AUGUUAUUGGAAGGAUAUAGUUUACUAUUCUAACAUGAGGAUCACCCAUGUAACCUUAUGUGUAUCUAGAAGGUCCAUAACUUA | 0.0546 µM | 0.0623 µM | – | –
15 | UUUUUAUUUGUAGGAUAUGGAGACAUGAGGAUCACCCAUGUAUGAUAAGCUAAAUUAUGAUGUGGCCAGAAGGAUAUUAUUUUU | – | – | 0.0511 µM | 0.0726 µM
16 | UGGUACUAGGGAGGAUAUGGGAAGAUACAUGAGGAUCACCCAUGUUUAAGAAUGCCGAGAGGCAACUAGAAGGCCCGAGUACCU | – | – | 0.456 µM | 0.0216 µM
17 | AAUAACAGAGGAUAUACUGUUUUAUGUGUUUAUUGUUUUAAACAUGAGGAUCACCCAUGUAGAAGGCUGAAUGA | 0.0438 µM | 0.0419 µM | – | –
18 | CACGGACAUGAGGAUCACCCAUGUGAGGAUAUGCUCUACGAACGUUUUCCCACGAGAAGCAGAAGGCACAUUUC | 0.0782 µM | 0.135 µM | – | –
19 | CUCAGCUCGUCAGGAUAUACGUCACUGCUUCGGCAGUGUGGUAAGAUCACAUGAGGAUCACCCAUGUAGAAGGGACGAGCUGAU | 0.0117 µM | 0.248 µM | – | –
20 | CUAUGAGCGAUAGGAUAUACUGAGAUUGAGUGGGUAGAAGGAUCGAUCGUGUAGAAGACAUGAGGAUCACCCAUGUUACGGGCC | – | – | 0.115 µM | 0.147 µM
21 | CAUCUGUCAGGAUAUAUGCGAGGGCCACGAAGCGGCCCUUCAUAGAAGGGACAUGAGGAUCACCCAUGUAGAUC | 0.461 µM | 0.31 µM | – | –
22 | GCGUUACAUGAGGAUCACCCAUGUGAGGAUAUGGUUCGGUACUGUCCUGUCGCGUACUCCAGAAGGCACGUGUG | 0.0476 µM | 0.104 µM | – | –
23 | CCAUGGCAUGUAGGAUAUGUCUGACAAAGUCAGACAGAAGGACAUGAGGAUCACCCAUGUAAAAGAAAACCAACAUAGCCAUGG | 0.00623 µM | 0.00588 µM | – | –
24 | CAUAACUUUGAUCUCUCCUACAUGAGGAUCACCCAUGUUGAGAGAAGGAGGCGGCGGAGUGCCGCCUAGGAUAUCUGAAGGGUC | 0.00606 µM | 0.00735 µM | – | –
25 | CCAUGCGGAAUAGGAUAUUCAUUCAUGAGGAUAGAAGAAGGGUUACAUGAGGAUCACCCAUGUAUACACAUGAGGAUCCCUUAC | 0.162 µM | 0.18 µM | – | –
26 | AAGUAGAUCCGAGGAUAUACAUAGUGGAAUCGCUACAUGAGGAUCACCCAUGUAGAAGGCGGAUCUACAGGUACUAAAGUACCA | 0.014 µM | 0.112 µM | – | –
27 | CUAUUCCGAGGAUAUACAUGAGGAUCACCCAUGUCGGGCCUCUGGCCUAAGGCCGAAAGUAGAAGGUGGGUUUC | 0.0646 µM | 0.0615 µM | – | –
28 | CCGGAUAUGCAGGAUAUCGUAUCGGAUACGAUACGAGAAGGGUAUACAUGAGGAUCACCCAUGUGCCUUACCGG | 0.0193 µM | 0.02 µM | – | –

Row | Sequence | apparent Kd [1] | apparent Kd [2] | apparent Kd [3] | apparent Kd [4]
29 | UUAUUAUAUGUAGGAUAUGCAUAUUAUUAUUAUGCAGAAGGACAUGAGGAUCACCCAUGUAUGUUAUUAUUAUAUAUUAUAUAU | 0.0261 µM | 0.0347 µM | – | –
30 | UUUUUGUGAGGAUAUCAGUAGUAAAAAAAUAAAAUUACUACUGAGAAGGCACAUGAGGAUCACCCAUGUUCUUU | 0.0187 µM | 0.0585 µM | – | –
31 | AUAUUAAGUGUGAGGAUAUGCUGGUCCUUGGAUCAGCAGAAGGCACAUGAGGAUCACCCAUGUAAUAUAUUUAU | 0.0904 µM | 0.349 µM | – | –
32 | GGUUGACAAAGUCAACCUUAACGAACAUGAGGAUCACCCAUGUAGGAUAUGCUACUCAAAGAGUAGCAGAAGGACAUGUGCCUU | 0.033 µM | 0.278 µM | – | –
33 | GGCCCGGGAGGAUAUACAUGAGGAUCACCCAUGUGCUUGAGCUUGAUCGAGUUCGAGUGUAGAAGGCCCGGGCC | 0.014 µM | 0.0218 µM | – | –
34 | CCUAUGUGAGGAUAUCACUGGUCUUCUCACUGGAUGACCAGUGAGAAGGCACAUGAGGAUCACCCAUGUCGGUG | 0.436 µM | 0.349 µM | – | –
35 | UAUAAUAUUAUAGGAUAUGGAUACGAUGCGUAUCCAGAAGGGUGAUUAUAAUAUAAUCUAUACAUGAGGAUCACCCAUGUUUAU | – | – | 0.301 µM | 0.121 µM
36 | ACCAGUGCAUCAGGAUAUCCUCACAUGAGGAUCACCCAUGUAAUGAGCCGAGGAGAAGGGAUGUGAACUCCAGUUAUCGAUCGU | – | – | 0.101 µM | 0.0141 µM
37 | GGUACUCAAAGAGUACCAAUACGAACAUGAGGAUCACCCAUGUAGGAUAUGCUACUCAAAGAGUAGCAGAAGGACGUGUGCCUU | 0.0214 µM | 0.0424 µM | – | –
38 | CGAUAUUAUGCAGGAUAUCUCCCUUGAAUGAGGAGAGAAGGGCAUAGGGAGACAUAAGCCUUAUUACAUGAGGAUCACCCAUGU | 0.00967 µM | 0.00835 µM | – | –
39 | UGGUACUAGGGAGGAUAUGGGAAGAUACAUGAGGAUCACCCAUGUUUUAGAAUGCCGAGAGGCAACUAGAAGGCCCUAGUACCU | – | – | 1.11 µM | 0.0746 µM
40 | GCGUAUAUAAGAUUUAUAAAACAGUCAGAAGGUGAUAAGACGACAUGAGGAUCACCCAUGUAAUUCAAGGAUAUGAUAAUGCGC | – | – | 0.0563 µM | 0.0154 µM
41 | GGUACUCAAAGAGUACCAAAACGAACAUGAGGAUCACCCAUGUAGGAUAUGCUACUCAAAGAGUAGCAGAAGGACAUGUGCCUA | – | 0.122 µM | – | –
42 | GCACUGGAUGUAGGAUAUCAGGACGAUAAGUCCUGAGAAGGACAUGAGGAUCACCCAUGUAAAACUCAACCAGUGCAUAAUAUA | 0.0145 µM | 0.0185 µM | – | –
43 | GGUACUCAAAGAGUACCAAUACGAACAUGAGGAUCACCCAUGUAGGAUAUGCUAUGCAAAGCAUAGCAGAAGGACAUGUGCCUU | 0.0417 µM | 0.276 µM | – | –
44 | CCUCAGUUAGGAUAUUACUAAUCACUAACCGGGCAACUGGGUAAGAAGGAACAUGAGGAUCACCCAUGUUACGU | 0.0221 µM | 0.0222 µM | – | –
45 | UCAACCGGCGCCGGUUAAACAUGAGGAUCACCCAUGUACUCCAGAAGGCCGCCCAAGAACGGAGUGGAGGAUAUGGAGGUUCUC | – | – | 0.0451 µM | 0.0287 µM
46 | AAAUUACAUGAGGAUCACCCAUGUUUAAAAAAUAUAGGAUAUGUAAAAAAAAAAAAAAAAACAGAAGGGUAAAAAA | – | – | 0.0448 µM | 0.042 µM
47 | AGUCGGAGCAGAGGAUAUAUACAUGAGGAUCACCCAUGUAAAGAUCAAAGCAGGAAACUGCAAGUAUAGAAGGCUGCUCCGACA | 0.108 µM | 0.231 µM | – | –
48 | ACCCGCAAACGUUGGAAUCGUAAGAGAAGGUGGACAUGAGGAUCACCCAUGUGCAUCCUGCGUUCCAAGGAUAUCUUACUGAAU | 0.0109 µM | 0.048 µM | – | –
49 | GGGCCCGGAGGAUAUACAUGAGGAUCACCCAUGUACUCGGGCUCUAUUGGGCUCGGGUGUAGAAGGCCGGGCCC | 0.0137 µM | 0.0141 µM | – | –
50 | GGAGACCUCAUAGGAUAUGCUGGACUUUGUCCAGCAGAAGGGUGAAAACAUGAGGAUCACCCAUGUAUGGUCUCCAAAUUUAAU | – | – | 0.992 µM | 0.327 µM
51 | CGUCUAUGCCAGAAGGCAUAAAACAUGAGGAUCACCCAUGUCAAAGACAUGAGGAUAUGGCAUAGACGAAAAGUGCGAAAGCAC | – | – | 0.0179 µM | 0.00497 µM
52 | GGAUAGGACAGAGGAUAUACGUGCUAGAGAUACUAGCAAAAUUUCAUCACAUGAGGAUCACCCAUGUAGAAGGCUGUCCUAUCG | 0.00481 µM | 0.00863 µM | – | –
53 | AGCUAGGCAGGAUAUACGUAAAUGUCGAAAGACGUAUUGGGACAUGAGGAUCACCCAUGUAGAAGGGCCUAGCA | 0.0316 µM | 0.165 µM | – | –
54 | GCAACGCCUGACAUGAGGAUCACCCAUGUUAGAUUGUUAUGUCAGGAUAUUGUCGCGAAACGUGAUGAGAAGGGAUAUGUUGCU | – | – | 0.815 µM | 0.0539 µM
55 | AUCCGCUCGUCAGGAUAUACGUCACUGCGUCAGCAGUGUGGUAAGAUCACAUGAGGAUCACCCAUGUAGAAGGGACGAGCUGAU | 0.0136 µM | 0.277 µM | – | –
